Assay outcomes: PubChem BioAssay, several laboratories
bCat nuc transl – alters nuclear translocation of beta-catenin in HeLa cells; AID 1665; immunofluorescence imaging; 0.3% of 190,000 active; nuclear translocation activity, % at 5 µM;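 active = nuclear translocation activity above 50% at 5 µM, with a well cell count of 50 or more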;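 also: per-cell ratio of nuclear to cytoplasmic median beta-catenin stain intensity; plate controls were DMSO negative control for no effect and GSK-3 inhibitor IX positive control for full effect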
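test system = HeLa cells, endogenous beta-catenin | dosing = single 5 µM dose plus 0.02–20 µM confirmation series | times = compound treatment 24 h, 37°C, 5% CO2 | technique = beta-catenin immunofluorescence imaging with DAPI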
Ba/F3 V617F tox – lowers viability of Ba/F3 cells expressing EpoR and JAK2V617F; 1.1% of 220,000 active; ATP luminescence; inhibition, % at 5.6 µM; AID 1446;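 active = inhibition above the campaign mean plus 3 SD over all tested compounds, cut at about 24% in these data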;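 also: cytokine-independent growth of Ba/F3 cells driven by EpoR plus mutant JAK2; 0% = DMSO-treated cells and 100% = JAK inhibitor I control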
BaF3 tox – counter-screen for JAK2V617F inhibitors: parental Ba/F3 viability inhibitors. CellTiter-Glo ATP luminescence. inhibition, % at 5.6 µM. 1.1% of 220,000 active. AID 1486;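 active = inhibition above a per-campaign cutoff, the mean inhibition of all tested compounds plus 3 SD, cut at about 27% in these data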;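 also: 0% = DMSO wells and 100% = JAK Inhibitor I control wells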
IEC-6 tox – counter-screen for KLF5 inhibitors: cytotoxicity in IEC-6 cells. IEC-6 cytotoxicity, luminescence viability. inhibition, % at 5 µM. 0.78% of 290,000 active. AID 1825; in the data active = inhibition above about 22%;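 also: 0% = plate median of test compound wells and 100% = cytotoxic reference compound wells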
APP 5UTR inh – APP translation inhibition. SH-SY5Y APP 5'UTR-luciferase reporter, luminescence. 0.82% of 190,000 active. inhibition, % at 2 µM;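 active = inhibition above a set limit, derived from the sample mean plus 3 SD, cut at about 45% in these data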
MT stabilizer – stabilizes microtubules in HeLa cells. HeLa tubulin immunostaining HCS, 24 h; share of cells brighter than vehicle mean+2SD. % tubulin-high responders, % at 10 µM. 0.83% of 200,000 active;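 active = plate Z-score above 3 for both tubulin-high and condensed-nucleus cell shares, with cell loss under 80%, at 10 µM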;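 also: anti alpha tubulin signal scored within the nucleus-defined area of each cell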
* marks the source's active call; other numbers are inactive results; · = no result shown. Hits are enriched below; roughly 2.2% of the tested compounds scored in any of these assays.

SMILES	bCat nuc transl	Ba/F3 V617F tox	BaF3 tox	IEC-6 tox	APP 5UTR inh	MT stabilizer
CC(=O)c1cccc(S(=O)(=O)NCCC(=O)O)c1	-4.3	-3.5	34.3*	1.4	-7.6	4.2
CC(=O)c1cn(CCOc2ccc(F)cc2)c2ccccc12	·	·	·	-0.8	·	·
COC(=O)c1ccc(-c2nc3ccccc3o2)cc1	2.2	·	·	·	·	·
Fc1ccccc1Cn1c2[n+](c3ccc(C(F)(F)F)cc31)CCCCC2	-1.9	14.7	32.6*	1.1	-20.4	5.4
CCOC(=O)c1ccc(NC(=O)NCc2cccnc2)cc1	·	·	·	4.6	·	·
COc1cc(C(=O)N/N=C/c2cc([N+](=O)[O-])cs2)cc(OC)c1OC	29.0	80.8*	77.2*	78.4*	95.1*	20.4*
Clc1cccc(C[n+]2cc(-c3ccccc3)n3c2CCC3)c1	0.1	64.7*	64.7*	-11.9	-11.9	1.8
O=C(Nc1cnn(Cc2ccc(F)cc2)c1)c1noc2c1CCCC2	-3.2	54.8*	57.9*	18.9	-59.2	1.2
CC(=O)N1CCN(c2ccc(NC(=O)c3ccco3)cc2Cl)CC1	·	·	·	4.3	·	·
CC(=O)N(C)c1cccc([N+](=O)[O-])c1	0.0	-5.1	-0.2	-6.1	87.2*	3.6
COc1cccc2c1OCC(C(=O)O)C2 (centres undefined)	0.7	-0.5	8.3	-5.1	0.9	1.9
CC1=CC(C)(C)N(S(=O)(=O)c2ccc(C)cc2)c2ccc(C)cc21	·	50.5*	36.5*	10.2	50.0*	10.2
CCc1ccccc1NC(=O)Cn1nnc(C(=O)NCc2cccs2)c1N	0.7	4.7	11.5	9.7	3.8	29.8*
COc1ccc(OC)c(NC(=O)c2nnn(CCc3ccccc3)c2N)c1	·	-3.7	-0.8	-2.4	-31.2	4.9
CCN(CC(=O)Nc1c(F)cccc1F)C(=O)CSc1nc(C)cc(C)n1	·	·	·	4.2	·	·
COc1ccc2nc(C)cc(SCC(=O)NNC(=O)COc3ccccc3)c2c1	·	-3.9	1.2	-0.1	-0.2	2.0
COc1ccc(N2CC(C(=O)Nc3ccncc3)CC2=O)cc1 (centres undefined)	·	·	·	-4.6	·	·
Cc1ccc(Nc2c(-c3ccccn3)nc3ccc(C)cn23)cc1	-3.7	4.5	1.6	-1.4	60.0*	10.8
CC(NC1CCN(Cc2ccccc2)CC1)c1ccc(F)cc1 (centres undefined)	·	·	·	-5.2	·	·
O=C1N/C(=N\N=C\c2cccs2)SC1Cc1ccc(Cl)cc1Cl (centres undefined)	5.0	3.4	4.6	5.9	4.3	11.5
COc1cc(CC(=O)NCC2CCCCC2)cc(OC)c1OC	·	·	·	-1.7	·	·
O=[N+]([O-])c1ccc(Sc2nc3ccccc3o2)c([N+](=O)[O-])c1	·	21.6	9.9	0.3	62.8*	1.5
COc1ccc(NC(=O)c2cccc3cccnc23)cc1S(N)(=O)=O	·	·	·	4.3	·	·
CC(=O)N1c2ccccc2C(=O)C1N(C)c1ccc(C)cc1 (centres undefined)	·	·	·	0.7	·	·
Cc1ccc(Nc2c(-c3ccccn3)nc3cc(C)ccn23)cc1	·	1.0	0.4	11.1	59.8*	7.8
SMILES	bCat nuc transl	Ba/F3 V617F tox	BaF3 tox	IEC-6 tox	APP 5UTR inh	MT stabilizer
O=C(Nc1ccc(Br)cc1)c1cnc[nH]1	·	·	·	-1.5	·	·
COC(=O)c1sc2ccccc2c1-n1cccc1C(=O)C(=O)Nc1ccccc1	·	0.5	0.5	-2.9	-18.0	6.0
COc1ccc(C(=O)NCc2ncccc2C)cc1OC1CCN(C(C)=O)CC1	·	·	·	3.0	·	·
CCn1c(CCNC(=O)c2cccs2)nnc1SCC(=O)Nc1ccc(Cl)cc1	3.5	-0.4	4.5	1.3	-6.5	2.2
CC1CCCN(c2ccc([N+](=O)[O-])cc2C(=O)c2ccccc2)C1 (centres undefined)	59.9*	77.0*	79.1*	45.1*	93.9*	6.0
COc1ccc(CCNc2ncnc3sccc23)cc1OC	0.9	64.5*	69.5*	21.8	-27.8	2.3
COc1ccc(CCNc2cc(N3CCN(C(=O)c4ccc(C)cc4)CC3)ccc2[N+](=O)[O-])cc1OC	-1.7	1.1	43.4*	-2.3	-7.0	3.2
